In one test the test system is U-937. In words: Cytotoxicity against human U937 cells after 24 to 48 hrs by MTT assay. In kind it is functional, cell-based. In general terms: Tetrazolium dyes change colour on reduction, which living cells bring about.
Test [1] deals with M14. In words: Cytotoxicity against human M14 cells after 24 to 48 hrs by MTT assay. It is filed as functional, cell-based.
Another test relates to HEK293. Nature of the test: Cytotoxicity against transformed human HEK293 cells after 24 to 48 hrs by MTT assay. It is filed as functional, cell-based.
Test [2] has as its system M14. In words: Induction of apoptosis in human M14 cells assessed as PARP cleavage at 0.1 to 0.3 uM after 16 hrs by Western blot. It is filed as functional, cell-based. The procedure, abridged:
(§1)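 M14 cells (1 × 10⁶ per flask) exposed 16 and 24 h, then lysed in ice-cold Triton lysis buffer with protease inhibitors. Equal protein run on 8-12% SDS-PAGE and blotted to nitrocellulose. Probed overnight at 4 °C for cleaved active caspase-3 subunits or PARP cleavage (85 kDa fragment), with HRP secondary and ECL read-out. Tubulin reprobe.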
For orientation: In western blotting, separated proteins are transferred to a membrane and probed.

In test [3] the test system is M14. Nature of the test: Induction of cell morphology impairment in human M14 cells at cytotoxic IC50 concentration by phase contrast microscopy. In kind it is functional, cell-based. The procedure, abridged: (§2)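 Logarithmically growing M14 cells plated at 10⁵ cells/mL, with compound added after 24 h and vehicle controls alongside. Followed by inverted phase-contrast time-lapse microscopy at 37 °C under 5% CO₂, images taken hourly for up to 72 h. Rounding, blebbing and detachment scored at 10, 24 and 48 h.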

Test [4] concerns M14. Nature of the test: Induction of cell morphology impairment in human M14 cells assessed as cell detachment at cytotoxic IC50 concentration after 48 hrs by phase contrast microscopy.
Test [5] deals with M14. In words: Effect on cell cycle progression in human M14 cells at 0.3 uM after 24 hrs by flow cytometry. In kind it is functional, cell-based. A digest of the protocol: (§3)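 M14 cells at 2,5 × 10⁵ cells/mL in 12-well plates, treated 24 h (vehicle controls run alongside). Cells were trypsinised, washed in PBS and stained with propidium iodide in 0.1% sodium citrate/0.1% Triton X-100 at 4 °C for 30 min in the dark. FACScan analysis gave the percentage of cells in G0/G1, S and G2/M. Hypodiploid nuclei were scored as apoptotic.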
On the technique in general: Flow cytometry measures light scatter and fluorescence of single cells or particles in a stream.

In test [6] the test system is M14. In words: Induction of apoptosis in human M14 cells assessed as caspase-3 activation at 0.1 to 0.3 uM after 16 hrs by Western blot. It is filed as functional, cell-based. The procedure, abridged:
as §1

Test [7] deals with M14. Nature of the test: Effect on cell cycle progression in human M14 cells at 1 uM after 24 hrs by flow cytometry. It is filed as functional, cell-based. The procedure, abridged: as §3
Test [8] has as its system M14. In words: Increase in p53 expression in human M14 cells at 0.3 uM after 24 to 48 hrs by Western blot. In kind it is functional, cell-based. A digest of the protocol:
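M14 cells (1 × 10⁶ per flask) treated 24 and 48 h alongside untreated controls. Lysed in ice-cold Tris/NaCl/EDTA/1% Triton buffer with protease inhibitors. Equal protein run on 8-12% SDS-PAGE and blotted to nitrocellulose. Blocked in milk/Tween-TBS, anti-p53 overnight at 4 °C, HRP secondary, ECL detection. Cytoplasmic p53 read, with tubulin as reprobe.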

For test [9], the system named is M14. In words: Induction of cell morphology impairment in human M14 cells assessed as emergence of round and damaged cells at cytotoxic IC50 concentration after 10 hrs by phase contrast microscopy. In kind it is functional, cell-based. The procedure, abridged: as §2
Test [10] deals with M14. Nature of the test: Increase in p53 expression in human M14 cells at 3 uM after 24 to 48 hrs by Western blot. In kind it is functional, cell-based. The procedure, abridged: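 M14 cells (1 × 10⁶ per flask), treated for 24 and 48 h. Lysed in ice-cold 50 mM Tris, 150 mM NaCl, 10 mM EDTA, 1% Triton with protease inhibitors. Equal protein run on 8-12% SDS-PAGE and blotted to nitrocellulose. Cytoplasmic p53 probed overnight at 4 °C, detected by HRP secondary and ECL, with tubulin as loading reprobe.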

In test [11] the test system is M14. Nature of the test: Cell cycle arrest in human M14 cells assessed as accumulation at G2/M phase at 3 uM after 24 hrs by flow cytometry. In kind it is functional, cell-based. A digest of the protocol: (§4)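 Trypsinized, washed in PBS, stained in the dark at 4 °C for 30 min with 0.1% sodium citrate, 0.1% Triton X-100 and propidium iodide. Analyzed by FACScan flow cytometry. Phase distribution (G0/G1, S, G2/M) given as percentage of cells.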

Test [12] concerns M14. In words: Induction of apoptosis in human M14 cells assessed as caspase-3 activation at supra cytotoxic IC50 concentration after 16 to 24 hrs by Western blot. In kind it is functional, cell-based.
Test [13] relates to M14. Nature of the test: Cell cycle arrest in human M14 cells assessed as decrease in G0/G1 phase accumulation at 3 uM after 24 hrs by flow cytometry. It is filed as functional. Details: scale not given: the % may be the effect or the level left. The procedure, abridged: as §4
Test [14] relates to M14. Nature of the test: Cell cycle arrest in human M14 cells assessed as accumulation at G2 phase at 3 uM after 24 hrs by flow cytometry. It is filed as functional. The procedure, abridged: as §4
In test [15] the test system is M14. In words: Induction of apoptosis in human M14 cells at 1 to 5 uM after 24 hrs. In kind it is functional, cell-based.

Calls of active or inactive are those of the source. The calls are words filed in the database; no cut-off is given here.

By IC50 is commonly meant the midpoint of a concentration-inhibition curve. As to `Cc1ccc(CN2C(=O)[C@@H]3CS[C@]4(C(=O)Nc5ccc(C)cc54)N3C2=O)cc1`, the half-inhibitory concentration (IC50) with U-937 is 2.77 µM; with M14 [1], 3.39 µM; with HEK293, 3.01 µM.
On the same counts, the results for `COc1cc(CN2C(=O)[C@@H]3CS[C@]4(C(=O)N(C(=O)c5ccc(Cl)cc5)c5ccc(C)cc54)N3C2=O)cc(OC)c1OC` are 3.11 µM, 8.14 µM and 4.71 µM.
On the same counts, the results for `Cc1ccc(C(=O)N2C(=O)[C@]3(SC[C@H]4C(=O)N(Cc5ccc(Cl)cc5)C(=O)N43)c3ccccc32)cc1` are 2.01 µM, 2.08 µM and 2.5 µM.
Take `Cc1ccc(CN2C(=O)[C@@H]3CS[C@]4(C(=O)Nc5ccc(Br)cc54)N3C2=O)cc1`: the IC50 was 6.23 µM in the test with U-937, 10.2 µM with M14 [1] and 7.61 µM in the test with HEK293.
On the same counts, the results for `CN1C(=O)[C@]2(SC[C@H]3C(=O)N(C4CCC(C)(C)CC4)C(=O)N32)c2ccccc21` are over 40 µM, over 40 µM and over 40 µM.
On the same counts, the results for `Cc1ccc(CN2C(=O)[C@@H]3CS[C@]4(C(=O)N(C)c5ccccc54)N3C2=O)cc1` are 16.8 µM, 31.8 µM and 10.7 µM.
For `CN1C(=O)[C@]2(SC[C@H]3C(=O)N(Cc4ccccc4)C(=O)N32)c2ccccc21`, in that order: 2.89 µM, 6.37 µM and 3.98 µM.
As for `COc1cc(CN2C(=O)[C@@H]3CS[C@]4(C(=O)Nc5ccc(Br)cc54)N3C2=O)cc(OC)c1OC`, the values for the IC50 with U-937, with M14 [1] and with HEK293 were 5.02 µM, 11 µM and 9.31 µM, respectively.
On the same counts, the results for `COc1cc(CN2C(=O)[C@@H]3CS[C@]4(C(=O)N(C)c5ccccc54)N3C2=O)cc(OC)c1OC` are 5.7 µM, 7.66 µM and 6.01 µM.
In the case of `CC1(C)CCC(N2C(=O)[C@@H]3CS[C@]4(C(=O)Nc5ccc(Br)cc54)N3C2=O)CC1`, the IC50 in the test with U-937, with M14 [1] and with HEK293 was over 40 µM in each case.
`COc1cc(CN2C(=O)[C@@H]3CS[C@]4(C(=O)N(C(=O)c5ccc(C)cc5)c5ccc(C)cc54)N3C2=O)cc(OC)c1OC`: the IC50 with U-937 came to 2.42 µM; with M14 [1], 5.95 µM; with HEK293 it was 3.81 µM.
On the same counts, the results for `Cc1ccc(CN2C(=O)[C@@H]3CS[C@]4(C(=O)Nc5ccccc54)N3C2=O)cc1` are 5.91 µM, 13.3 µM and 4.53 µM.
Consider `CN1C(=O)[C@]2(SC[C@H]3C(=O)N(Cc4ccc(Cl)cc4)C(=O)N32)c2ccccc21`, for which the IC50 with U-937 is 2.91 µM; with M14 [1] it was 2.47 µM; with HEK293, 2.11 µM.
For `Cc1ccc2c(c1)[C@@]1(SC[C@H]3C(=O)N(Cc4ccccc4)C(=O)N31)C(=O)N2`, in that order: 2.09 µM, 3.88 µM and 3.3 µM.
For `O=C1[C@@H]2CS[C@]3(C(=O)Nc4ccccc43)N2C(=O)N1Cc1ccccc1`, in that order: 3.9 µM, 10.6 µM and 4.8 µM.
For the compound `O=C1[C@@H]2CS[C@]3(C(=O)Nc4ccccc43)N2C(=O)N1Cc1ccc(Cl)cc1`, the result in the test with M14 [2], with M14 [3], in the test on M14 [4], in the test with M14 [6], with M14 [8] and in the test on M14 [9] was Active. The IC50 in the test with U-937 is 0.87 µM; in the test with M14 [1] it was 0.53 µM; in the test with HEK293, 0.44 µM. Moreover, the result in the test with M14 [5] and in the test with M14 [7] was inactive.
Regarding `COc1cccc2c1C(=O)c1c(O)c3c(c(O)c1C2=O)C[C@@](O)(C(=O)CO)C[C@@H]3O[C@H]1C[C@H](N)[C@H](O)[C@H](C)O1` [DOXORUBICIN], the IC50 was found to be 0.8 µM in the test on U-937, 1 µM in the test on M14 [1] and 0.9 µM with HEK293.
With `COc1cc(CN2C(=O)[C@@H]3CS[C@]4(C(=O)Nc5ccccc54)N3C2=O)cc(OC)c1OC`, the figures for the IC50 in the test on U-937, in the test with M14 [1] and in the test on HEK293 were 2.51 µM, 4.73 µM and 3.8 µM, respectively.
`CCCC(=O)N1C(=O)[C@]2(SC[C@H]3C(=O)N(Cc4cc(OC)c(OC)c(OC)c4)C(=O)N32)c2cc(C)ccc21`: the IC50 in the test with U-937 came to 4.1 µM; with M14 [1] it was 7.4 µM; with HEK293 it was 4.42 µM.
For `O=C1[C@@H]2CS[C@]3(C(=O)Nc4ccc(Br)cc43)N2C(=O)N1Cc1ccc(Cl)cc1`, in that order: 5.01 µM, 7.06 µM and 7.13 µM.
For `Cc1ccc2c(c1)[C@@]1(SC[C@H]3C(=O)N(C4CCC(C)(C)CC4)C(=O)N31)C(=O)N2`, the IC50 amounted to 12.5 µM in the test with U-937, 19.1 µM in the test on M14 [1] and 16 µM in the test on HEK293.
As for `CCCC(=O)N1C(=O)[C@]2(SC[C@H]3C(=O)N(Cc4ccc(Cl)cc4)C(=O)N32)c2ccccc21`, the half-maximal inhibitory concentration (IC50) was 2.1 µM in the test with U-937, 2.04 µM in the test with M14 [1] and 2.01 µM in the test with HEK293.
For `COc1cc(CN2C(=O)[C@@H]3CS[C@]4(C(=O)N(C(=O)c5ccccc5)c5ccc(C)cc54)N3C2=O)cc(OC)c1OC`, in that order: 4.31 µM, 7.84 µM and 4.22 µM.
For `CC1(C)CCC(N2C(=O)[C@@H]3CS[C@]4(C(=O)Nc5ccccc54)N3C2=O)CC1`, in that order: 2.61 µM, 7.07 µM and 4.22 µM.
For `O=C1[C@@H]2CS[C@]3(C(=O)Nc4ccc(Br)cc43)N2C(=O)N1Cc1ccccc1`, in that order: 7.58 µM, 12 µM and 8.48 µM.
`Cc1ccc2c(c1)[C@@]1(SC[C@H]3C(=O)N(Cc4ccc(Cl)cc4)C(=O)N31)C(=O)N2`: the 50% inhibitory concentration (IC50) in the test with U-937 is 3.31 µM; with M14 [1], 6.65 µM; with HEK293, 3.88 µM. Further, in the test with M14 [10], the result was Active.
Take `O=C1[C@@H]2CS[C@]3(C(=O)N(C(=O)c4ccc(Cl)cc4)c4ccccc43)N2C(=O)N1Cc1ccc(Cl)cc1`: the IC50 with U-937 is 2.61 µM; with M14 [1], 3.37 µM; in the test with HEK293 it was 5.01 µM.
For the compound `COc1cc(CN2C(=O)[C@@H]3CS[C@]4(C(=O)Nc5ccc(C)cc54)N3C2=O)cc(OC)c1OC`, the IC50 in the test on U-937 was 2.06 µM; with M14 [1], 2.4 µM; in the test on HEK293, 2.04 µM. Further, the outcome with M14 [3], in the test on M14 [4], in the test with M14 [11] and in the test on M14 [9] was Active. The outcome in the test on M14 [12] and in the test with M14 [15] was inactive. Also, the Activity in the test with M14 [13] turned out to be 20%; in the test on M14 [14] it was 47%.
Consider `O=C1[C@@H]2CS[C@]3(C(=O)N(C(=O)c4ccccc4)c4ccccc43)N2C(=O)N1Cc1ccc(Cl)cc1`, for which the IC50 is 3.12 µM with U-937, 3.25 µM with M14 [1] and 3.5 µM in the test with HEK293.

Source of the values: ChEMBL document CHEMBL1629533, “Identification of the spiro(oxindole-3,3'-thiazolidine)-based derivatives as potential p53 activity modulators” (J Med Chem, 2010).
